# Data reported in ChEMBL document CHEMBL4699666, “Cyclic Peptidyl Inhibitors against CAL/CFTR Interaction for Treatment of Cystic Fibrosis” (J Med Chem, 2020).
# Active and inactive are the calls of the source. The calls are words filed in the database; no cut-off is given here. Positions of bridges follow the written chain, without caps; N, C: chain ends. Non-standard residues stand in square brackets, D forms with d. Residues, ends and D or L forms follow the SMILES beside them. *: point of attachment. 1Nal = N[C@@H](Cc1cccc2ccccc12)C(=O)O; 2Nal = N[C@@H](Cc1ccc2ccccc2c1)C(=O)O; Bta = N[C@@H](Cc1csc2ccccc12)C(=O)O; Pen = CC(C)(S)[C@H](N)C(=O)O; Tle = CC(C)(C)[C@H](N)C(=O)O; Nicotinoyl = O=C(c1cccnc1)*
# Assays:
# [1] = molecular target: T1, Na(+)/H(+) exchange regulatory cofactor NHE-RF1 (Homo sapiens, UniProt O14745); experiment: Binding affinity to NHERF1 PDZ1 domain (unknown origin) expressed in Escherichia coli BL21 incubated for 1 hr by fluorescence polarization based competition assay
# T1 sequence (O14745 whole entry): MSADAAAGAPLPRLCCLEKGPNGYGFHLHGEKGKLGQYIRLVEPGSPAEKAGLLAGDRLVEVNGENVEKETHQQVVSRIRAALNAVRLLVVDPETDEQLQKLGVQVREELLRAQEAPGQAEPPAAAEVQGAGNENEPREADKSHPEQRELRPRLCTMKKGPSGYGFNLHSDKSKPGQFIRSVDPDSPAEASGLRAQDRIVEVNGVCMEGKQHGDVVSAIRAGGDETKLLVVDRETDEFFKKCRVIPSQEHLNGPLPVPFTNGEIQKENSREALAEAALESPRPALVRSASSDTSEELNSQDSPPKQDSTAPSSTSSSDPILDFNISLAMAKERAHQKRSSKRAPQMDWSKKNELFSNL
# Procedure, shortened: (§1)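 CAL, NHERF1 and NHERF2 PDZ domains carried a C-terminal His6 tag, were expressed in E. coli BL21 (0.1 mM IPTG, 16 h at 18 °C) and purified on Ni-NTA. For direct binding, 50 nM fluorescein-labelled peptide was titrated with PDZ protein (0–2.5 μM CAL; 0–25 μM NHERF1/2) in PBS pH 7.4 with 0.01% Triton X-100 and 2 mM TCEP for 1 h at room temperature. Fluorescence polarization gave KD; n = 3.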
# [2] = molecular target: T2, Golgi-associated PDZ and coiled-coil motif-containing protein (Homo sapiens, UniProt Q9HD26); experiment: Binding affinity to C-terminal His6 tagged CAL PDZ domain (unknown origin) expressed in Escherichia coli BL21 incubated for 1 hr by fluorescence polarization assay
# [3] = molecular target: T3, Na(+)/H(+) exchange regulatory cofactor NHE-RF2 (Homo sapiens, UniProt Q15599); experiment: Binding affinity to NHERF2 PDZ2 domain (unknown origin) expressed in Escherichia coli BL21 incubated for 1 hr by fluorescence polarization based competition assay
# T3 sequence (Q15599 whole entry, the tested form may be a part): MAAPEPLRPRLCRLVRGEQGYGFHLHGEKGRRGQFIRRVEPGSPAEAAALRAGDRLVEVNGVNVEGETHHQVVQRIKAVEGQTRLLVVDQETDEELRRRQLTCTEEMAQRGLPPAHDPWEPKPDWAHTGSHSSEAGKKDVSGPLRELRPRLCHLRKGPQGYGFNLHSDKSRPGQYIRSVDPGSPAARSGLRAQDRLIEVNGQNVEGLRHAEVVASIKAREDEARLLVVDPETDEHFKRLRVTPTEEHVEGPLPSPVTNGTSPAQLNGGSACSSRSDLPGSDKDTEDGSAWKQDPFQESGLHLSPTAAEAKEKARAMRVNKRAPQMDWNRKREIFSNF
# [4] = molecular target: T3, Na(+)/H(+) exchange regulatory cofactor NHE-RF2; experiment: Binding affinity to NHERF2 PDZ1 domain (unknown origin) expressed in Escherichia coli BL21 incubated for 1 hr by fluorescence polarization based competition assay; procedure, shortened: as §1
# [5] = molecular target: T2, Golgi-associated PDZ and coiled-coil motif-containing protein; experiment: Binding affinity to C-terminal His6 tagged CAL PDZ domain (unknown origin) expressed in Escherichia coli BL21 incubated for 1 hr using FAM-ANSRWPTSII-OH probe by fluorescence polarization based competition assay
# [6] = Drug uptake in human HeLa cells at 5 uM incubated for 2 hrs by flow cytometry relative to CPP9; format: ADME, cell-based
# Procedure, shortened: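 Naphthofluorescein-labelled cyclic peptides (5 μM final, 0.5% DMSO, in DMEM with 10% FBS) were applied to HeLa cells, seeded the day before at 15 × 10^4 per well, for 2 h at 37 °C. Cells were washed with cold DPBS, trypsinized and analysed by flow cytometry. Mean fluorescence was expressed as % of CPP9; n = 3.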
# [7] = molecular target: T2, Golgi-associated PDZ and coiled-coil motif-containing protein; experiment: Binding affinity to C-terminal His6 tagged CAL PDZ domain (unknown origin) expressed in Escherichia coli BL21 incubated for 1 hr using FAM-22 probe by fluorescence polarization based competition assay
# Epithelial cell = experiment: Inhibition of CAL and CFTR F508del mutant interaction in human CF-HBE cells isolated from patient with F508del mutation assessed as increase in short-circuit current at 100 nM incubated for 24 hrs in presence of 5 uM VX-809 by relative to VX-809 alone; format: cell-based; settings: time 2.0 hrs, in the assay text read “incubated for 2 hrs” for “incubated for 24 hrs”
# Procedure, shortened: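 Primary F508del-homozygous bronchial epithelia from one donor, grown at air/liquid interface, were treated with 5 μM VX-809 for 48 h, then with 100 nM peptide for 2 h. Short-circuit current was measured in an Ussing chamber and scaled to VX-809 alone (100%). Results are 2–3 replicates per condition.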
structure (smiles),measurement,setting,value
C[C@@H](O)[C@H](NC(=O)[C@@H](NC(=O)[C@@H]1CCCN1C(=O)[C@H](Cc1csc2ccccc12)NC(=O)[C@H](Cc1ccc2ccccc2c1)NC(=O)[C@H](CCCNC(=N)N)NC(=O)[C@H](CCCNC(=N)N)NC(=O)[C@@H](CCCNC(=N)N)NC(=O)[C@H](CS)NC(=O)COCCOCCNC(=S)Nc1ccc2c(c1)C(=O)OC21c2ccc(O)cc2Oc2cc(O)ccc21)C(C)(C)S)C(=O)N[C@@H](CCCNC(=N)N)C(=O)N[C@H](C(=O)O)C(C)(C)C,Kd,[1],3970 nM
same,Kd,[2],87 nM
same,Kd,[3],7.66 µM
same,Kd,[4],6040 nM
CC(=O)N[C@@H](CCCNC(=N)N)C(=O)N[C@@H](CCCNC(=N)N)C(=O)N[C@@H](Cc1ccccc1)C(=O)N[C@@H](Cc1c[nH]c2ccccc12)C(=O)N[C@@H](CCC(N)=O)C(=O)N[C@@H](CS)C(=O)N[C@H](C(=O)N[C@@H](CCCCNC(=O)c1cccnc1)C(=O)N[C@H](C(=O)O)C(C)(C)C)[C@@H](C)O (Ac-RRFWQCTK(Nicotinoyl)[Tle]-OH),IC50,[5],2200 nM
CC(=O)N[C@@H](CS)C(=O)N[C@H](CCCNC(=N)N)C(=O)N[C@@H](CCCNC(=N)N)C(=O)N[C@@H](CCCNC(=N)N)C(=O)N[C@@H](Cc1ccc2ccccc2c1)C(=O)N[C@@H](Cc1csc2ccccc12)C(=O)N1CCC[C@H]1C(=O)N[C@H](C(=O)N[C@H](C(=O)N[C@@H](CCCNC(=N)N)C(=O)N[C@H](C(=O)O)C(C)(C)C)[C@@H](C)O)C(C)(C)S (Ac-C[dR]RR[2Nal][Bta]P[Pen]TR[Tle]-OH),Drug uptake,[6],36%
CC(=O)N[C@@H](CS)C(=O)N[C@H](CCCNC(=N)N)C(=O)N[C@@H](CCCNC(=N)N)C(=O)N[C@@H](CCCNC(=N)N)C(=O)N[C@@H](Cc1ccc2ccccc2c1)C(=O)N[C@@H](Cc1csc2ccccc12)C(=O)N[C@H](C(=O)N[C@H](C(=O)N[C@H](C(=O)N[C@@H](CCCNC(=N)N)C(=O)N[C@H](C(=O)O)C(C)(C)C)[C@@H](C)O)C(C)(C)C)C(C)(C)S (Ac-C[dR]RR[2Nal][Bta][Pen][Tle]TR[Tle]-OH),IC50,[7],240 nM
same,Drug uptake,[6],518%
CC(=O)N[C@H]1CSSC(C)(C)[C@@H](C(=O)N[C@H](C(=O)N[C@H](C(=O)N[C@@H](CCCNC(=N)N)C(=O)N[C@H](C(=O)O)C(C)(C)C)[C@@H](C)O)C(C)(C)C)NC(=O)[C@H](Cc2csc3ccccc23)NC(=O)[C@H](Cc2ccc3ccccc3c2)NC(=O)[C@H](CCCNC(=N)N)NC(=O)[C@H](CCCNC(=N)N)NC(=O)[C@@H](CCCNC(=N)N)NC1=O (Ac-C[dR]RR[2Nal][Bta][Pen][Tle]TR[Tle]-OH; disulfide 1-7),inhibition,Epithelial cell,inactive
CC(=O)N[C@@H](CS)C(=O)N[C@@H](CCCNC(=N)N)C(=O)N[C@@H](CCCNC(=N)N)C(=O)N[C@@H](CCCNC(=N)N)C(=O)N[C@@H](Cc1ccccc1)C(=O)N[C@@H](Cc1cccc2ccccc12)C(=O)N[C@@H](CCC(N)=O)C(=O)N[C@@H](CS)C(=O)N[C@H](C(=O)N[C@@H](CCCNC(=N)N)C(=O)N[C@H](C(=O)O)C(C)(C)C)[C@@H](C)O (Ac-CRRRF[1Nal]QCTR[Tle]-OH),IC50,[7],1800 nM
CC(=O)N[C@@H](CS)C(=O)N[C@H](CCCNC(=N)N)C(=O)N[C@H](CCCNC(=N)N)C(=O)N[C@@H](CCCNC(=N)N)C(=O)N[C@@H](Cc1ccc2ccccc2c1)C(=O)N[C@@H](Cc1c[nH]c2ccccc12)C(=O)N[C@@H](CCC(N)=O)C(=O)N[C@H](C(=O)N[C@H](C(=O)N[C@@H](CCCNC(=N)N)C(=O)N[C@H](C(=O)O)C(C)(C)C)[C@@H](C)O)C(C)(C)S (Ac-C[dR][dR]R[2Nal]WQ[Pen]TR[Tle]-OH),Drug uptake,[6],23%
CC(=O)N[C@@H](CS)C(=O)N[C@@H](CCCNC(=N)N)C(=O)N[C@@H](CCCNC(=N)N)C(=O)N[C@@H](CCCNC(=N)N)C(=O)N[C@@H](Cc1cccc2ccccc12)C(=O)N[C@@H](Cc1c[nH]c2ccccc12)C(=O)N[C@@H](CCC(N)=O)C(=O)N[C@H](C(=O)N[C@H](C(=O)N[C@@H](CCCNC(=N)N)C(=O)N[C@H](C(=O)O)C(C)(C)C)[C@@H](C)O)C(C)(C)S (Ac-CRRR[1Nal]WQ[Pen]TR[Tle]-OH),IC50,[7],150 nM
CC(=O)N[C@@H](CS)C(=O)N[C@@H](CCCNC(=N)N)C(=O)N[C@H](CCCNC(=N)N)C(=O)N[C@@H](CCCNC(=N)N)C(=O)N[C@@H](Cc1ccc2ccccc2c1)C(=O)N[C@@H](Cc1c[nH]c2ccccc12)C(=O)N[C@@H](CCC(N)=O)C(=O)N[C@H](C(=O)N[C@H](C(=O)N[C@@H](CCCNC(=N)N)C(=O)N[C@H](C(=O)O)C(C)(C)C)[C@@H](C)O)C(C)(C)S (Ac-CR[dR]R[2Nal]WQ[Pen]TR[Tle]-OH),Drug uptake,[6],17%
CC(=O)N[C@@H](CS)C(=O)N[C@H](CCCNC(=N)N)C(=O)N[C@@H](CCCNC(=N)N)C(=O)N[C@@H](CCCNC(=N)N)C(=O)N[C@@H](Cc1ccc2ccccc2c1)C(=O)N[C@@H](Cc1c[nH]c2ccccc12)C(=O)N[C@@H](CCC(N)=O)C(=O)N[C@H](C(=O)N[C@H](C(=O)N[C@@H](CCCNC(=N)N)C(=O)N[C@H](C(=O)O)C(C)(C)C)[C@@H](C)O)C(C)(C)S (Ac-C[dR]RR[2Nal]WQ[Pen]TR[Tle]-OH),IC50,[7],170 nM
same,Drug uptake,[6],28%
C[C@@H](O)[C@H](NC(=O)[C@@H](NC(=O)[C@H](CCC(N)=O)NC(=O)[C@H](Cc1c[nH]c2ccccc12)NC(=O)[C@H](Cc1ccc2ccccc2c1)NC(=O)[C@H](CCCNC(=N)N)NC(=O)[C@H](CCCNC(=N)N)NC(=O)[C@@H](CCCNC(=N)N)NC(=O)[C@H](CS)NC(=O)CCNC(=S)Nc1ccc(-c2c3ccc(=O)cc-3oc3cc(O)ccc23)c(C(=O)O)c1)C(C)(C)S)C(=O)N[C@@H](CCCNC(=N)N)C(=O)N[C@H](C(=O)O)C(C)(C)C,Kd,[1],1640 nM
same,Kd,[2],113 nM
same,Kd,[3],4.07 µM
same,Kd,[4],1870 nM
CC(=O)N[C@@H](CCCNC(=N)N)C(=O)N[C@@H](CCCNC(=N)N)C(=O)N[C@@H](Cc1ccccc1)C(=O)N[C@@H](Cc1c[nH]c2ccccc12)C(=O)N[C@H](CS)C(=O)N[C@@H](CS)C(=O)N[C@H](C(=O)N[C@@H](CCCNC(=N)N)C(=O)N[C@H](C(=O)O)C(C)(C)C)[C@@H](C)O (Ac-RRFW[dC]CTR[Tle]-OH),IC50,[5],10000 nM
C[C@@H](O)[C@H](NC(=O)[C@@H](NC(=O)[C@@H]1CCCCN1C(=O)[C@H](Cc1csc2ccccc12)NC(=O)[C@H](Cc1ccc2ccccc2c1)NC(=O)[C@H](CCCNC(=N)N)NC(=O)[C@H](CCCNC(=N)N)NC(=O)[C@@H](CCCNC(=N)N)NC(=O)[C@H](CS)NC(=O)COCCOCCNC(=S)Nc1ccc2c(c1)C(=O)OC21c2ccc(O)cc2Oc2cc(O)ccc21)C(C)(C)S)C(=O)N[C@@H](CCCNC(=N)N)C(=O)N[C@H](C(=O)O)C(C)(C)C,Kd,[1],780 nM
same,Kd,[2],6 nM
same,Kd,[3],7.48 µM
same,Kd,[4],1370 nM
CC(=O)N[C@@H](CS)C(=O)N[C@H](CCCNC(=N)N)C(=O)N[C@@H](CCCNC(=N)N)C(=O)N[C@@H](CCCNC(=N)N)C(=O)N[C@@H](Cc1ccc2ccccc2c1)C(=O)N[C@@H](Cc1c[nH]c2ccccc12)C(=O)N[C@H](C(=O)N[C@H](C(=O)N[C@H](C(=O)N[C@@H](CCCNC(=N)N)C(=O)N[C@H](C(=O)O)C(C)(C)C)[C@@H](C)O)C(C)(C)C)C(C)(C)S (Ac-C[dR]RR[2Nal]W[Pen][Tle]TR[Tle]-OH),Drug uptake,[6],92%
CC(=O)N[C@@H](CS)C(=O)N[C@@H](CCCNC(=N)N)C(=O)N[C@@H](CCCNC(=N)N)C(=O)N[C@@H](CCCNC(=N)N)C(=O)N[C@@H](Cc1ccc2ccccc2c1)C(=O)N[C@@H](Cc1c[nH]c2ccccc12)C(=O)N[C@@H](CCC(N)=O)C(=O)N[C@H](C(=O)N[C@H](C(=O)N[C@@H](CCCNC(=N)N)C(=O)N[C@H](C(=O)O)C(C)(C)C)[C@@H](C)O)C(C)(C)S (Ac-CRRR[2Nal]WQ[Pen]TR[Tle]-OH),IC50,[7],150 nM
CC(=O)N[C@@H](CCCNC(=N)N)C(=O)N[C@@H](CCCNC(=N)N)C(=O)N[C@@H](Cc1ccccc1)C(=O)N[C@@H](Cc1c[nH]c2ccccc12)C(=O)N[C@@H](CCC(N)=O)C(=O)N[C@@H](CS)C(=O)N[C@H](C(=O)N[C@@H](CCCCNC(=N)N)C(=O)N[C@H](C(=O)O)C(C)(C)C)[C@@H](C)O,IC50,[5],2400 nM
